The values below come from ChEMBL document CHEMBL1147883, “Design, synthesis, and biological evaluation of substituted-N-(thieno[2,3-b]pyridin-3-yl)-guanidines, N-(1H-pyrrolo[2,3-b]pyridin-3-yl)-guanidines, and N-(1H-indol-3-yl)-guanidines” (2007).

Holding throughout (format): functional, Rattus norvegicus
A short description of test [1]: Insulinotropic activity in RIN5F cells assessed as stimulation of glucose-dependent insulin secretion per microgram of protein at 10 uM. Put shortly:
(§1)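 Seeded at 0.2×10^6 cells/well, grown overnight to 80% confluence. PBS wash, then 40 min preincubation in Krebs-Ringer Hepes buffer (1.1 mM glucose, 0.5% BSA, pH 7.4). Supernatant insulin measured by rat insulin ELISA and normalized to total protein (pg/µg/h). n = 3, mean ± SD.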

Test [2] is described as follows: Insulinotropic activity in RIN5F cells assessed as stimulation of glucose-dependent insulin secretion per ug of protein at 0.1 uM. Put shortly:
as §1

Test [3] in a line: Insulinotropic activity in RIN5F cells assessed as stimulation of glucose-dependent insulin secretion per ug of protein at 1 uM. An outline of the steps: as §1

Regarding `CCc1[nH]c2ccc(Cl)cc2c1NC(=N)N`, the results for the Activity in test [1], in test [2] and in test [3] were 35.2 pg/h, 15.8 pg/h and 19.5 pg/h, respectively.

On to `N=C(N)Nc1c(Cc2ccccc2)[nH]c2ccccc12`, for which the Activity in test [1] was determined as 15.1 pg/h; in test [2], 11.1 pg/h; in test [3] it was 13.1 pg/h.

Take `N=C(N)Nc1c(-c2ccccc2)[nH]c2ncccc12`: the Activity worked out at 28.5 pg/h in test [1], 11.5 pg/h in test [2] and 15.5 pg/h in test [3].

`CCc1[nH]c2ncc(Cl)cc2c1NC(=N)N`: the Activity in test [1] amounted to 33.1 pg/h; in test [2], 15.1 pg/h; in test [3], 18.1 pg/h.

Take `N=C(N)Nc1c(-c2ccccc2)[nH]c2ncc(Cl)cc12`: the values for the Activity in test [1], in test [2] and in test [3] were 33.1 pg/h, 15.2 pg/h and 18.1 pg/h, respectively.

For the molecule `N=C(N)Nc1c(C2CCCCC2)[nH]c2ncc(Cl)cc12`, the results for the Activity in test [1], in test [2] and in test [3] were 15.1 pg/h, 10.8 pg/h and 13.1 pg/h, respectively.

As to `N=C(N)Nc1c(Cc2ccccc2)[nH]c2ncc(Cl)cc12`, the Activity in test [1] stood at 15 pg/h; in test [2], 10.9 pg/h; in test [3] it was 12.9 pg/h.

As for `CCc1sc2ncccc2c1NC(=N)N`, the values for the Activity in test [1], in test [2] and in test [3] were 14.6 pg/h, 10.6 pg/h and 12.6 pg/h, respectively.

As to `CCc1sc2ncc(Cl)cc2c1NC(=N)N`, the Activity in test [1] was 31.5 pg/h; in test [2], 14.8 pg/h; in test [3], 17.8 pg/h.

Consider `N=C(N)Nc1c(Cc2ccccc2)sc2ncc(Cl)cc12`, for which the Activity in test [1] came to 14.5 pg/h; in test [2] it was 10.6 pg/h; in test [3] it was 12.6 pg/h.

For the molecule `N=C(N)Nc1c[nH]c2ncccc12`, the Activity was 14.5 pg/h in test [1], 10.5 pg/h in test [2] and 12.5 pg/h in test [3].

Regarding `N=C(N)Nc1csc2ncc(Cl)cc12`, the Activity amounted to 14.2 pg/h in test [1], 10.2 pg/h in test [2] and 12.2 pg/h in test [3].

`Cc1[nH]c2ncc(Cl)cc2c1NC(=N)N`: the Activity is 35.1 pg/h in test [1], 15.5 pg/h in test [2] and 19.1 pg/h in test [3].

On to `Cc1sc2ncccc2c1NC(=N)N`, for which the Activity in test [1] was found to be 29.1 pg/h; in test [2], 11.1 pg/h; in test [3] it was 15.1 pg/h.

For `Cc1[nH]c2ccc(Cl)cc2c1C1=NCCN1`, the Activity came out at 36.4 pg/h in test [1], 16.4 pg/h in test [2] and 20.6 pg/h in test [3].

As for `Cc1[nH]c2ccc(Cl)cc2c1NC(=N)N`, the Activity in test [1] came to 36 pg/h; in test [2], 16.1 pg/h; in test [3], 20.1 pg/h.

`N=C(N)Nc1c(-c2ccccc2)[nH]c2ccccc12`: the Activity turned out to be 29.1 pg/h in test [1], 12.1 pg/h in test [2] and 16.1 pg/h in test [3].

Take `N=C(N)Nc1c(C2CCCCC2)[nH]c2ccccc12`: the Activity in test [1] stood at 15.1 pg/h; in test [2] it was 10.9 pg/h; in test [3] it was 13.1 pg/h.

Take `N=C(N)Nc1c(C2CCCCC2)[nH]c2ccc(Cl)cc12`: the Activity in test [1] stood at 15.9 pg/h; in test [2], 11.2 pg/h; in test [3] it was 13.2 pg/h.

On to `N=C(N)Nc1c(Cc2ccccc2)[nH]c2ccc(Cl)cc12`, for which the Activity worked out at 15.4 pg/h in test [1], 11.2 pg/h in test [2] and 13.2 pg/h in test [3].

In the case of `N=C(N)Nc1c[nH]c2ccc(Cl)cc12`, the Activity in test [1] came out at 15.5 pg/h; in test [2] it was 11.1 pg/h; in test [3], 13.2 pg/h.

In the case of `CCc1[nH]c2ccccc2c1NC(=N)N`, the Activity in test [1] is 16.1 pg/h; in test [2], 11.1 pg/h; in test [3], 13.4 pg/h.

With `N=C(N)Nc1c(-c2ccccc2)[nH]c2ccc(Cl)cc12`, the Activity in test [1] was 35.5 pg/h; in test [2], 15.9 pg/h; in test [3], 19.5 pg/h.

Take `N=C(N)Nc1c[nH]c2ccccc12`: the Activity in test [1] was determined as 15 pg/h; in test [2], 10.9 pg/h; in test [3] it was 13 pg/h.

For `Cc1sc2ncc(Cl)cc2c1NC(=N)N`, the Activity in test [1] is 32.1 pg/h; in test [2], 15.1 pg/h; in test [3] it was 18.1 pg/h.

As for `N=C(N)Nc1c(Cc2ccccc2)[nH]c2ncccc12`, the Activity in test [1] worked out at 14.9 pg/h; in test [2], 10.9 pg/h; in test [3] it was 12.6 pg/h.

As to `N=C(N)Nc1c(-c2ccccc2)sc2ncccc12`, the Activity in test [1] is 27.9 pg/h; in test [2] it was 11.1 pg/h; in test [3], 15.1 pg/h.

As to `N=C(N)Nc1c(C2CCCCC2)sc2ncccc12`, the values for the Activity in test [1], in test [2] and in test [3] were 14.1 pg/h, 10.1 pg/h and 12.1 pg/h, respectively.

Turning to `N=C(N)Nc1c(C2CCCCC2)sc2ncc(Cl)cc12`, the values for the Activity in test [1], in test [2] and in test [3] were 14.5 pg/h, 10.5 pg/h and 12.5 pg/h, respectively.

Regarding `N=C(N)Nc1c(Cc2ccccc2)sc2ncccc12`, the Activity in test [1] was 14.5 pg/h; in test [2], 10.5 pg/h; in test [3], 12.5 pg/h.

`Cc1[nH]c2ncccc2c1NC(=N)N`: the Activity in test [1] was determined as 29.5 pg/h; in test [2], 11.5 pg/h; in test [3] it was 15.5 pg/h.

Regarding `Cc1[nH]c2ccccc2c1NC(=N)N`, the Activity in test [1] amounted to 30.1 pg/h; in test [2], 12.1 pg/h; in test [3], 16.1 pg/h.

As for `N=C(N)Nc1csc2ncccc12`, the Activity was 14.1 pg/h in test [1], 10.1 pg/h in test [2] and 12.1 pg/h in test [3].

Turning to `N=C(N)Nc1c(C2CCCCC2)[nH]c2ncccc12`, the Activity in test [1] was found to be 14.5 pg/h; in test [2], 10.2 pg/h; in test [3], 12.5 pg/h.

Consider `CCc1[nH]c2ncccc2c1NC(=N)N`, for which the Activity in test [1] was determined as 15 pg/h; in test [2], 10.8 pg/h; in test [3] it was 13 pg/h.

Regarding `N=C(N)Nc1c[nH]c2ncc(Cl)cc12`, the Activity in test [1] is 14.6 pg/h; in test [2] it was 10.5 pg/h; in test [3] it was 12.5 pg/h.

On to `N=C(N)Nc1c(-c2ccccc2)sc2ncc(Cl)cc12`, for which the Activity in test [1] came out at 31.6 pg/h; in test [2] it was 14.9 pg/h; in test [3], 17.8 pg/h.

For the molecule `CCCCNC(=O)NS(=O)(=O)c1ccc(C)cc1` [TOLBUTAMIDE], the Activity in test [2] turned out to be 19.9 pg/h; in test [3], 27.1 pg/h.
